The target of test [1] is T1, Hepatic sodium/bile acid cotransporter (Homo sapiens, UniProt Q14973).
T1 sequence (Q14973 whole entry): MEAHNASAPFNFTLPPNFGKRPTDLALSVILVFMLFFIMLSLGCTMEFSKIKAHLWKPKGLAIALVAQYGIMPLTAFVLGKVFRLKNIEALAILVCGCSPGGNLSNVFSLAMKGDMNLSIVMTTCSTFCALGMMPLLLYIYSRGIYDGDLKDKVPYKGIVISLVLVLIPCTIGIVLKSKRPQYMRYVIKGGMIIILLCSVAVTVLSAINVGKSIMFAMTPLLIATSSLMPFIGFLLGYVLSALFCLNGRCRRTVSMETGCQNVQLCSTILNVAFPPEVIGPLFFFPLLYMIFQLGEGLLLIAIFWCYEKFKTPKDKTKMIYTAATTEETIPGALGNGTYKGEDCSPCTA
Nature of the test: Inhibition of human recombinant NTCP expressed in CHO cells assessed as reduction in [3H]taurocholate uptake incubated for 2 mins by scintillation counting method. In kind it is cell-based.

Test [2] relates to Hepatitis B virus. Description: Antiviral activity against hepatitis B virus infected in human HepG2.2.15 cells assessed as reduction in HBV DNA level incubated for 9 days by real time-PCR analysis. In kind it is functional, organism-based.
For test [3], the system named is HepG2. Description: Antiproliferative activity against human HepG2 cells assessed as inhibition of cell growth incubated for 24 hrs by MTT assay. The note with it: HepG2, 24 h. The test is classed as functional, cell-based. A digest of the protocol:
(§1)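 HepG2 cells exposed to a range of concentrations for the stated times, then inhibition rate measured by MTT.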
(Tetrazolium dyes change colour on reduction, which living cells bring about.)

The test system of test [4] is Hepatitis B virus. Nature of the test: Antiviral activity against hepatitis B virus infected in human HepG2.2.15 cells assessed as HBsAg secretion at 5 uM incubated for 9 days by ELISA (reference value: 8.41+/- 0.54 ng/ml). In kind it is functional. For orientation: ELISA stands for enzyme-linked immunosorbent assay.
Test [5] concerns Hepatitis B virus. Nature of the test: Antiviral activity against hepatitis B virus infected in human HepG2.2.15 cells assessed as reduction in HBeAg secretion at 5 uM incubated for 9 days by ELISA (reference value: 25.13 +/- 1.93 ng/ml). The test is classed as functional.
Test [6] has as its target T1, Hepatic sodium/bile acid cotransporter. Description: Inhibition of NTCP in human hepatocytes. The test is classed as cell-based.
The target is the same in test [7]. Nature of the test: Inhibition of NTCP in human hepatocytes assessed as reduction in Na+-dependent [3H]taurocholate uptake measured at 45s following compound addition by liquid scintillation counting method. The test is classed as cell-based.
For test [8] the target is unchanged. Description: Inhibition of human recombinant NTCP expressed in CHO cells assessed as reduction in [3H]taurocholate uptake preincubated for 1 hr by radioactive scintillation counting method. The test is classed as cell-based.
Test [9] deals with HepG2. Nature of the test: Induction of apoptosis in human HepG2 cells assessed as early apoptotic cells at 2.5 uM incubated for 24 hrs by annexin -V/propidium iodide staining based flow cytometry (reference value: 2.23%). The test is classed as functional. In general terms: In flow cytometry, cells or beads pass a laser one at a time.
Test [10] concerns HepG2. Nature of the test: Inhibition of NTCP protein expression in human HepG2 cells at 2.5 to 10 uM incubated for 24 hrs by western blot analysis. The test is classed as functional, cell-based. The method in brief:
(§2)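 HepG2 cells treated 24 h at several concentrations; NTCP, PARP, Bax, Bcl-2 and caspase-3 detected by western blot.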

Test [11] concerns HepG2. Nature of the test: Induction of apoptosis in human HepG2 cells assessed as early apoptotic cells at 10 uM incubated for 24 hrs by annexin -V/propidium iodide staining based flow cytometry (reference value: 2.23%). The test is classed as functional.
Test [12] has as its system HepG2. Nature of the test: Antiproliferative activity against human HepG2 cells assessed as inhibition of cell growth incubated for 48 hrs by MTT assay. The test is classed as functional, cell-based. The note with it: HepG2, 48 h. The method in brief: as §1
Test [13] relates to HepG2. Nature of the test: Induction of apoptosis in human HepG2 cells assessed as increase in caspase-3 cleavage at 2.5 to 10 uM incubated for 24 hrs by Western blot analysis. In kind it is functional, cell-based. The method in brief: as §2
The test system of test [14] is HepG2. Description: Induction of apoptosis in human HepG2 cells assessed as early apoptotic cells at 5 uM incubated for 24 hrs by annexin -V/propidium iodide staining based flow cytometry (reference value: 2.23%). In kind it is functional.
Test [15] relates to HepG2. Nature of the test: Induction of apoptosis in human HepG2 cells assessed as upregulation of Bax protein expression at 2.5 to 10 uM incubated for 24 hrs by Western blot analysis. The test is classed as functional, cell-based. The method in brief: as §2
Test [16] has as its system HepG2. Nature of the test: Induction of apoptosis in human HepG2 cells assessed as late apoptotic cells at 2.5 uM incubated for 24 hrs by annexin -V/propidium iodide staining based flow cytometry (reference value: 4.72%). The test is classed as functional.
For test [17], the system named is HepG2. Nature of the test: Induction of apoptosis in human HepG2 cells assessed as downregulation of Bcl2 protein expression at 2.5 to 10 uM incubated for 24 hrs by Western blot analysis. The test is classed as functional, cell-based. A digest of the protocol: as §2
Test [18] relates to HepG2. Nature of the test: Induction of apoptosis in human HepG2 cells assessed as increase in PARP cleavage at 2.5 to 10 uM incubated for 24 hrs by Western blot analysis. In kind it is functional, cell-based. A digest of the protocol:
as §2

In test [19] the test system is HepG2. Nature of the test: Antiproliferative activity against human HepG2 cells assessed as inhibition of cell growth incubated for 72 hrs by MTT assay. The test is classed as functional, cell-based. The note with it: HepG2, 72 h. A digest of the protocol: as §1
Test [20] relates to HepG2. Description: Induction of apoptosis in human HepG2 cells assessed as late apoptotic cells at 5 uM incubated for 24 hrs by annexin -V/propidium iodide staining based flow cytometry (reference value: 4.72%). The test is classed as functional.
Test [21] has as its system HepG2. Nature of the test: Induction of apoptosis in human HepG2 cells assessed as late apoptotic cells at 10 uM incubated for 24 hrs by annexin -V/propidium iodide staining based flow cytometry (reference value: 4.72%). In kind it is functional.
Test [22] deals with HepG2. Description: Induction of cell morphological changes in human HepG2 cells assessed as condensed chromatin at 2.5 to 10 uM incubated for 24 hrs by Hoechst 33258 staining based fluorescence microscopy. In kind it is functional. A digest of the protocol: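 HepG2 cells treated 24 h at several concentrations, stained with Hoechst 33258, chromatin morphology examined by fluorescence microscopy.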

Each structure is given as a SMILES string. Active and inactive are the calls of the source. The rule behind the calls is not given here.

As for `CC(C)n1c(/C=C/C(O)CC(O)CC(=O)O)c(-c2ccc(F)cc2)c2ccccc21` (configuration not stated) [FLUVASTATIN], in test [1], the half-maximal inhibitory concentration (IC50) – broadly, the point on the concentration scale where inhibition reaches its midpoint – is 40 µM.

Consider `O=C(CNC(=O)c1cccnc1Cl)N/N=C/c1cccc(OCc2ccccc2Cl)c1`, for which the inhibition result with Hepatitis B virus [2] is “Active”. Besides, the IC50 with HepG2 [3] is 3.1 µM. Also, the Activity came out at 2.05 ng/mL in the test on Hepatitis B virus [4] and 6.43 ng/mL with Hepatitis B virus [5].

For the molecule `Cc1cc(OCCCS(C)(=O)=O)cc(C)c1-c1cccc(COc2ccc3c(c2)OC[C@H]3CC(=O)O)c1`, the half-maximal inhibitory concentration (IC50) in test [6] amounted to 2000 nM.

In the case of `COc1ccccc1Oc1c(NS(=O)(=O)c2ccc(C(C)(C)C)cc2)nc(-c2ncccn2)nc1OCCO` [BOSENTAN], in test [7], the IC50 stood at 30 µM.

Regarding `N#Cc1ccc(C(=O)NCC(=O)N/N=C/c2ccccc2OCc2ccccc2Cl)cc1`, in the test with HepG2 [3], the half-inhibitory concentration (IC50) is more than 50 µM. Further, the values for the Activity in the test with Hepatitis B virus [4] and in the test with Hepatitis B virus [5] were 8.33 ng/mL and 25.22 ng/mL, respectively.

As for `Cc1ccc(C(=O)NCC(=O)N/N=C/c2ccccc2OCc2ccc(Cl)cc2)cc1`, the concentration for half-maximal inhibition (IC50) in the test with HepG2 [3] was more than 50 µM. Also, the Activity in the test with Hepatitis B virus [4] came out at 7.79 ng/mL; in the test on Hepatitis B virus [5] it was 22.99 ng/mL.

`CCN(CC)c1ccc(/C=N/NC(=O)CNC(=O)c2ccc(C)cc2)c(OCc2ccccc2Cl)c1`: the half-maximal inhibitory concentration (IC50) in the test with HepG2 [3] is more than 50 µM. In addition, the Activity is 8.37 ng/mL in the test with Hepatitis B virus [4] and 24.55 ng/mL in the test with Hepatitis B virus [5].

Turning to `COc1ccc(/C=N/NC(=O)CNC(=O)c2ccc(C)cc2)c(OCc2ccccc2Cl)c1`, the half-maximal inhibitory concentration (IC50) in the test on HepG2 [3] is more than 50 µM. The values for the Activity in the test with Hepatitis B virus [4] and in the test with Hepatitis B virus [5] were 7.94 ng/mL and 23.53 ng/mL, respectively.

Regarding `O=C(CNC(=O)c1cccnc1Cl)N/N=C/c1ccccc1OCc1cc2c(cc1Cl)OCO2`, the IC50 in the test on HepG2 [3] is more than 50 µM. In addition, the Activity turned out to be 8.39 ng/mL with Hepatitis B virus [4] and 25.47 ng/mL in the test with Hepatitis B virus [5].

In the case of `O=C(CNC(=O)c1ccc(-c2ccccc2)cc1)N/N=C/c1ccc(OCc2cc3c(cc2Cl)OCO3)cc1`, the IC50 in the test on HepG2 [3] is more than 50 µM. Besides, the Activity in the test on Hepatitis B virus [4] was found to be 7.66 ng/mL; in the test with Hepatitis B virus [5] it was 23.8 ng/mL.

With `O=C(CNC(=O)c1cccnc1Cl)N/N=C/c1ccc(OCc2ccccc2Cl)cc1`, in the test on Hepatitis B virus [2], the inhibition entry is “Active”. In the test on HepG2 [3], the IC50 came out at 4.7 µM. For the same molecule, the Activity with Hepatitis B virus [4] came to 2.48 ng/mL; with Hepatitis B virus [5], 7.36 ng/mL.

On to `COc1ccc(COc2ccccc2/C=N/NC(=O)CNC(=O)c2ccc(C)cc2)cc1`, for which, in the test with HepG2 [3], the IC50 was more than 50 µM. Also, the Activity was 7.66 ng/mL with Hepatitis B virus [4] and 23.04 ng/mL with Hepatitis B virus [5].

On to `O=C(CNC(=O)c1ccc(-c2ccccc2)cc1)N/N=C/c1ccccc1OCc1ccccc1Cl`, for which the IC50 with HepG2 [3] was more than 50 µM. For the same molecule, the Activity is 8.31 ng/mL in the test on Hepatitis B virus [4] and 24.88 ng/mL in the test with Hepatitis B virus [5].

Consider `CCCNS(=O)(=O)Nc1ncnc(OCCOc2ncc(Br)cn2)c1-c1ccc(Br)cc1`, for which, in test [8], the 50% inhibitory concentration (IC50) turned out to be 10 µM.

For the molecule `Cc1ccc(C(=O)NCC(=O)N/N=C/c2cccc(OCc3ccccc3Cl)c2)cc1`, the concentration for half-maximal inhibition (IC50) with HepG2 [3] was 47.5 µM. Also, the Activity worked out at 5.74 ng/mL with Hepatitis B virus [4] and 18.09 ng/mL in the test with Hepatitis B virus [5].

As for `Cc1ccc(C(=O)NCC(=O)N/N=C/c2ccccc2OCc2cc3c(cc2Cl)OCO3)cc1`, the Activity in the test with HepG2 [9] was 4.73%; in the test with HepG2 [11], 5.99%; in the test with HepG2 [14] it was 5.39%; in the test on HepG2 [16] it was 15.33%; in the test on Hepatitis B virus [4], 1.93 ng/mL; in the test with HepG2 [20], 21.66%. The Activity in the test on HepG2 [21] came to 30.48%; in the test with Hepatitis B virus [5], 7.43 ng/mL. The inhibition entry with HepG2 [10] and with Hepatitis B virus [2] was “Active” throughout. For the same molecule, the values for the IC50 in the test on HepG2 [12], in the test on HepG2 [3] and with HepG2 [19] were 1200 nM, 2.8 µM and 900 nM, respectively. In addition, the outcome in the test on HepG2 [13], with HepG2 [15], in the test on HepG2 [17], with HepG2 [18] and with HepG2 [22] was Active.
